Reference: ChEMBL document CHEMBL1129555, “Arylacetamide-derived fluorescent probes: synthesis, biological evaluation, and direct fluorescent labeling of kappa opioid receptors in mouse microglial cells” (J Med Chem, 1996)

Legend:
[1] = biological target: T1, Kappa-type opioid receptor (Cavia porcellus, UniProt P41144); test: Inhibitory activity against Opioid receptor kappa 1 in electrically stimulated guinea pig longitudinal ileal muscle (GPI) preparation.
How it was run: (§1)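 Electrically stimulated guinea pig longitudinal ileal muscle or mouse vas deferens preparations, run per earlier work. The read-out is inhibition of twitch, given as IC50 (nM), arithmetic mean ± SEM of at least three experiments.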

[2] = species on record: Cavia porcellus; test: Percent recovery of twitch height after 30-40 washes with buffer using smooth guinea pig ileal muscle; assay type: functional; conditions: Muscle tissue
How it was run: (§2)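 After agonist treatment, the electrically stimulated guinea pig ileum or mouse vas deferens was washed 30-40 times with buffer alone. Percent recovery of twitch height was recorded, n = 1.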

[3] = biological target: T1, Kappa-type opioid receptor; test: Binding affinity towards Opioid receptor kappa 1 in guinea pig brain
How it was run: (§3)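 Competition binding against radioligands in guinea pig brain membranes, modified from a published method. κ: 1 nM [³H]U69,593; µ: 2 nM [³H]DAMGO; δ1: 5 nM [³H]DPDPE; δ2: 2 nM [³H]DSLET. Ki values are geometric means of three experiments.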

[4] = biological target: Mu-type opioid receptor (Cavia porcellus, UniProt P97266); test: Binding affinity towards Opioid receptor mu 1 in guinea pig brain; how it was run: as §3
Mu-type opioid receptor, sequence (P97266 whole entry): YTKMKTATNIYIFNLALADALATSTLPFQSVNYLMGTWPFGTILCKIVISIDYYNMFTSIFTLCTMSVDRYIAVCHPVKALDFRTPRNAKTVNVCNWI

[5] = species on record: Mus musculus; test: Percent recovery of twitch height after 30-40 washes with buffer using mouse vas deferens preparation; assay type: functional; how it was run: as §2
[6] = species on record: Cavia porcellus; test: Percent recovery after treatment with 500 nM of NTX and removal of NTX by 40 washes with buffer using smooth guinea pig ileal muscle; assay type: functional; conditions: Muscle tissue
How it was run: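 Agonist-treated guinea pig ileum was incubated with 500 nM naltrexone for 10 min. NTX was then removed by 40 washes with buffer, and recovery of electrically evoked twitch height was recorded as percent. n = 1.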

[7] = biological target: Kappa-type opioid receptor (Mus musculus, UniProt P33534); test: Inhibitory activity against Opioid receptor kappa 1 in electrically stimulated mouse vas deferens (MVD) preparation.; how it was run: as §1
Kappa-type opioid receptor (Mus musculus, UniProt P33534), sequence (P33534 whole entry): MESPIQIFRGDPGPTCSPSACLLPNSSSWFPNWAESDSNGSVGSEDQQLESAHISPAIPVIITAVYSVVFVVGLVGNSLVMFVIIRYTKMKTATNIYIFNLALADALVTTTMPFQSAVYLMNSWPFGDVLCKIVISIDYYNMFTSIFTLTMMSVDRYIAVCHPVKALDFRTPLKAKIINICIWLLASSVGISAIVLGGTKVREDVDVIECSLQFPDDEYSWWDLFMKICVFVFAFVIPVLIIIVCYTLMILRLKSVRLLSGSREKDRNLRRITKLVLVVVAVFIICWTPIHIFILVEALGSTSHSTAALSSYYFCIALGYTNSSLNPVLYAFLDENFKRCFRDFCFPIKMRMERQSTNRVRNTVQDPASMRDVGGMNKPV

T1 sequence (P41144 whole entry): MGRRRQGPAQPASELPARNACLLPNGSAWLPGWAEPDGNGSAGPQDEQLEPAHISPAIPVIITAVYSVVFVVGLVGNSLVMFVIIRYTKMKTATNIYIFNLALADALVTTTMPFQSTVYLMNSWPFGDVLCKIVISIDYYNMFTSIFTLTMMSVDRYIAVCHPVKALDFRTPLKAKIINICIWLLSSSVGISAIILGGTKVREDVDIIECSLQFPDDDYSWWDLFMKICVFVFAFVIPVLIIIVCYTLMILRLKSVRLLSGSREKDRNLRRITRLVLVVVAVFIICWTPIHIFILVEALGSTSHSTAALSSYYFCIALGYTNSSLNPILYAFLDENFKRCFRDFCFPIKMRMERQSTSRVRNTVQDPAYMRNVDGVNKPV

Question: Which results are given for `CN(C(=O)Cc1ccc(Cl)c(Cl)c1)[C@H](CN1CCCC1)c1cccc(NC(=O)CNC(=O)CNC(=O)CNC(=O)C/N=C(S)/N=C2\C=CC(=C3c4ccc(O)cc4Oc4cc(O)ccc43)C(C(=O)O)=C2)c1`?
Answer: IC50 [1]: 0.15 nM; Recovery [2]: 44%; Ki [3]: 0.91 nM; Ki [4]: 631 nM; Recovery [5]: 100%; Recovery [6]: 131%; IC50 [7]: 6.5 nM

Question: What does the source list for `CN(C(=O)Cc1ccc(Cl)c(Cl)c1)[C@H](CN1CCCC1)c1cccc(NC(=S)Nc2ccc(-c3c4ccc(=O)cc-4oc4cc(O)ccc34)c(C(=O)O)c2)c1`?
Answer: IC50 [1]: 0.37 nM; IC50 [7]: 1.2 nM

Question: Which Recovery [2] does the source give for `CN(C(=O)Cc1ccc(Cl)c(Cl)c1)[C@H](CN1CCCC1)c1cccc(N/C(S)=N/c2ccc(-c3c4ccc(=O)cc-4oc4cc(O)ccc34)c(C(=O)O)c2)c1` here?
Answer: 21%

Question: What about the Recovery [5] of the same molecule?
Answer: 100%

Question: And the Recovery [6]?
Answer: 61%

Question: How did the IC50 [1] turn out when `CN(C(=O)Cc1ccc(Cl)c(Cl)c1)C(CN1CCCC1)c1ccc(NC(=O)CNC(=O)C/N=C(S)\N=C2/C=CC(=C3c4ccc(O)cc4Oc4cc(O)ccc43)C(C(=O)O)=C2)cc1` (centres undefined) was run?
Answer: 48 nM

Question: What about the IC50 [7] of the same molecule?
Answer: 170 nM

Question: What does the source list for `CN(C(=O)Cc1ccc(Cl)c(Cl)c1)[C@H](CN1CCCC1)c1cccc(NC(=O)CNC(=O)C/N=C(S)/N=C2\C=CC(=C3c4ccc(O)cc4Oc4cc(O)ccc43)C(C(=O)O)=C2)c1`?
Answer: IC50 [1]: 1.2 nM; Recovery [2]: 34%; Recovery [5]: 100%; Recovery [6]: 37%; IC50 [7]: 1.5 nM

Question: How did the IC50 [1] turn out when `CN(C(=O)Cc1ccc(Cl)c(Cl)c1)C(CN1CCCC1)c1ccc(NC(=O)CNC(=O)CNC(=O)CNC(=O)C/N=C(S)\N=C2/C=CC(=C3c4ccc(O)cc4Oc4cc(O)ccc43)C(C(=O)O)=C2)cc1` (centres undefined) was run?
Answer: 166 nM

Question: And the IC50 [7]?
Answer: 421 nM

Question: For `CN(C(=O)Cc1ccc(Cl)c(Cl)c1)C(CN1CCCC1)c1ccc(NC(=O)C/N=C(S)/N=C2\C=CC(=C3c4ccc(O)cc4Oc4cc(O)ccc43)C(C(=O)O)=C2)cc1` (centres undefined), which IC50 [1] is on record?
Answer: 62 nM

Question: And the IC50 [7]?
Answer: 102 nM

Question: Which IC50 [1] does the source give for `CN(C(=O)Cc1ccc(Cl)c(Cl)c1)C(CN1CCCC1)c1ccc(N/C(S)=N/c2ccc(-c3c4ccc(=O)cc-4oc4cc(O)ccc34)c(C(=O)O)c2)cc1` (centres undefined) here?
Answer: 5.2 nM

Question: And the IC50 [7]?
Answer: 12.6 nM

Question: Which IC50 [1] does the source give for `CN(C(=O)Cc1ccc(Cl)c(Cl)c1)[C@H](CN1CCCC1)c1cccc(NC(=O)C/N=C(S)/N=C2\C=CC(=C3c4ccc(O)cc4Oc4cc(O)ccc43)C(C(=O)O)=C2)c1` here?
Answer: 0.17 nM

Question: And the Recovery [2]?
Answer: 39%

Question: And the Ki [3]?
Answer: 0.31 nM

Question: And the Ki [4]?
Answer: 286 nM

Question: What about the Recovery [5] of the same molecule?
Answer: 79%

Question: What about the Recovery [6] of the same molecule?
Answer: 97%

Question: And the IC50 [7]?
Answer: 1.2 nM

Question: `CN(C(=O)Cc1ccc(Cl)c(Cl)c1)[C@H](CN1CCCC1)c1ccccc1` was tested. Which Recovery [2] did it give?
Answer: 20%

Question: What about the Recovery [6] of the same molecule?
Answer: 32%
